Test results: ChEMBL document CHEMBL1154849, “Bafilomycins produced in culture by Streptomyces spp. isolated from marine habitats are potent inhibitors of autophagy” (2010)
The source made the active and inactive calls. The rule behind the calls is not given here.

Legend:
Assay type in all cases: functional, cell-based
[1] = system: MCF7; assay: Inhibition of rapamycin-induced autophagy in human MCF7 cells expressing EGFP-LC3 assessed as decrease in EGFP levels at 100 nM after 4 hrs by Western blotting relative to control
In short: (§1)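 MCF-7 cells expressing EGFP-LC3 were exposed for 4 h to compounds alone or in combinations. Free EGFP band formation, a readout of EGFP-LC3 degradation, was followed by Western blot with anti-GFP antibody.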

[2] = system: MCF7; assay: […] in human MCF7 cells expressing EGFP-LC3 assessed as EGFP levels at 100 nM after 4 hrs by Western blotting relative to control; in short: as §1
[3] = system: MCF7; assay: Induction of autophagosome accumulation in human MCF7 cells expressing EGFP-LC3 assessed as punctate EGFP-LC3 level at => 1 nM after 4 hrs by automated microscopy relative to control
[4] = system: MCF7; assay: […] in human MCF7 cells expressing EGFP-LC3 assessed as EGFP levels at 30 nM after 4 hrs by Western blotting relative to control
[5] = system: MCF7; assay: Induction of autophagosome accumulation in human MCF7 cells expressing EGFP-LC3 assessed as punctate EGFP-LC3 level at => 10 nM after 4 hrs by automated microscopy relative to control
[6] = system: MCF7; assay: Induction of autophagosome accumulation in human MCF7 cells expressing EGFP-LC3 assessed as punctate EGFP-LC3 level at 0.3 nM after 4 hrs by automated microscopy relative to control
[7] = system: MCF7; assay: Induction of autophagosome accumulation in human MCF7 cells expressing EGFP-LC3 assessed as punctate EGFP-LC3 level at => 100 nM after 4 hrs by automated microscopy relative to control

Row | Compound | Activity [1] | Activity [2] | Activity [3] | Activity [4] | Activity [5] | Activity [6] | Activity [7]
1 | CO[C@H]1/C=C/C=C(\C)C[C@H](C)[C@H](O)[C@H](C)/C=C(C)/C=C(\C)C(=O)O[C@@H]1[C@@H](C)[C@@H](O)[C@H](C)[C@@]1(OC)C[C@@H](OC)[C@H](C)[C@@H](C(C)C)O1 | Active | inactive | Active | – | – | – | –
2 | CO/C1=C\C(C)=C\[C@@H](C)[C@@H](O)[C@@H](C)C/C(C)=C/C=C/[C@H](OC)[C@@H]([C@@H](C)[C@@H](O)[C@H](C)[C@@]2(O)C[C@@H](OC(=O)/C=C/C(=O)NC3=C(O)CCC3=O)[C@H](C)[C@@H](C(C)C)O2)OC1=O | Active | inactive | Active | – | – | – | –
3 | CO[C@H]1C[C@@H]2CC[C@@H](C)[C@@](O)(O2)C(=O)C(=O)N2CCCC[C@H]2C(=O)O[C@H]([C@H](C)C[C@@H]2CC[C@@H](O)[C@H](OC)C2)CC(=O)[C@H](C)/C=C(\C)[C@@H](O)[C@@H](OC)C(=O)[C@H](C)C[C@H](C)/C=C/C=C/C=C/1C | – | – | – | Active | – | – | –
4 | CO/C1=C\C(C)=C\[C@@H](C)[C@@H](O)[C@@H](C)C/C(C)=C/C=C/[C@H](OC)[C@@H]([C@@H](C)[C@@H](O)[C@H](C)[C@@]2(O)C[C@@H](OC(=O)C[C@@H]3SC[C@@H](C(=O)O)NC3=O)[C@H](C)[C@@H](C(C)C)O2)OC1=O | Active | inactive | – | – | Active | – | –
5 | CO/C1=C\C(C)=C\[C@@H](C)[C@@H](O)[C@@H](C)C/C(C)=C/C=C/[C@H](OC)[C@@H]([C@@H](C)[C@@H](O)[C@H](C)[C@@]2(OC)C[C@@H](OC)[C@H](C)[C@@H](C(C)C)O2)OC1=O | Active | inactive | – | – | Active | – | –
6 | CO/C1=C\C(C)=C\[C@@H](C)[C@@H](O)[C@@H](C)C/C(C)=C/C=C/[C@H](OC)[C@@H]([C@@H](C)[C@@H](O)[C@H](C)[C@@]2(O)C[C@@H](OC)[C@H](C)[C@@H](C(C)C)O2)OC1=O [BAFILOMYCIN G] | Active | inactive | – | – | – | Active | –
7 | CO[C@H]1/C=C/C=C(\C)C[C@H](C)[C@H](O)[C@H](C)/C=C(C)/C=C(\C)C(=O)O[C@@H]1[C@@H](C)[C@@H](O)[C@H](C)C(=O)/C=C/[C@H](C)[C@H](O)C(C)C | Active | inactive | – | – | Active | – | –
8 | CO/C1=C\C(C)=C\[C@@H](C)[C@@H](O)[C@@H](C)C/C(C)=C/C=C/[C@H](OC)[C@@H]([C@@H](C)/C=C(\C)C2=C[C@@H](OC)[C@H](C)[C@@H](C(C)C)O2)OC1=O | inactive | Active | – | – | – | – | Active
9 | CO/C1=C\C(C)=C\[C@@H](C)[C@@H](O)[C@@H](C)C/C(C)=C/C=C/[C@H](OC)[C@@H]([C@@H](C)[C@@H](O)[C@H](C)[C@@]2(O)C[C@@H](O)[C@H](C)[C@@H](C(C)C)O2)OC1=O | Active | inactive | Active | – | – | – | –
